Assay results published in ChEMBL document CHEMBL1139880, “Potent and selective agonists of human melanocortin receptor 5: cyclic analogues of alpha-melanocyte-stimulating hormone” (J Med Chem, 2007).
Starred links: 1 amine or outer side, 2 acyl side, 3 side chain; linkers in the order of their positions; H or OH if unused. Positions of bridges follow the written chain, without caps; N, C: chain ends. Non-standard residues stand in square brackets, D forms with d. Residues, ends and D or L forms follow the SMILES beside them. X4 = O=C([C@H](CC1CCC(C2CCCCC2)CC1)N[*:1])[*:2]; X3 = O=C([C@H]1CC2CCCCC2N1[*:1])[*:2]; Pip = O=C(O)[C@@H]1CCCCN1; Nle = CCCC[C@H](N)C(=O)O

Key:
Melanocortin receptor 4 [1] = biological target: T1, Melanocortin receptor 4 (Homo sapiens, UniProt P32245); assay: Displacement of [125I]NDPalphaMSH from human cloned MC4R expressed in CHO cells; assay type: cell-based
T1 sequence (P32245 whole entry): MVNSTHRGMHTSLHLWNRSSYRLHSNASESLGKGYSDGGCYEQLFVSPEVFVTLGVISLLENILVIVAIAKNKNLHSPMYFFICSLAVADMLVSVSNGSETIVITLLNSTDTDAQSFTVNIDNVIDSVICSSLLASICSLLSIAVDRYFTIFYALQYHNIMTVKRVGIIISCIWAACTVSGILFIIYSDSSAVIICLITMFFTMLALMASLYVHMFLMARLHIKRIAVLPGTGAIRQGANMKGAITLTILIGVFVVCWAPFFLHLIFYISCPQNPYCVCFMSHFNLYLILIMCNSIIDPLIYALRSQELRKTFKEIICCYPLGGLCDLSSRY

Melanocortin receptor 5 [2] = biological target: T2, Melanocortin receptor 5 (Homo sapiens, UniProt P33032); assay: Agonist activity at human MC5R expressed in CHO cells assessed as cAMP accumulation; assay type: functional, cell-based
T2 sequence (P33032 whole entry): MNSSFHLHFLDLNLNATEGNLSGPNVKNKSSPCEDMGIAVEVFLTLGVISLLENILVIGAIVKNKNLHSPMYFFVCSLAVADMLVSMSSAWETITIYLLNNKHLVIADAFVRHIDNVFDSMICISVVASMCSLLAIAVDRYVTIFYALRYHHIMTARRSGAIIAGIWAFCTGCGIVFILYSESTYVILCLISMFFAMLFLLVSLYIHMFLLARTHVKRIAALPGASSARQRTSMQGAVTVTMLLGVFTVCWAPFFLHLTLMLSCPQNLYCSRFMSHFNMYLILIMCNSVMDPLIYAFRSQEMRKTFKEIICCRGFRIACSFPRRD

Melanocortin receptor 3 [3] = biological target: T3, Melanocortin receptor 3 (Homo sapiens, UniProt P41968); assay: Agonist activity at human MC3R expressed in CHO cells assessed as cAMP accumulation; assay type: functional, cell-based
T3 sequence (P41968 whole entry): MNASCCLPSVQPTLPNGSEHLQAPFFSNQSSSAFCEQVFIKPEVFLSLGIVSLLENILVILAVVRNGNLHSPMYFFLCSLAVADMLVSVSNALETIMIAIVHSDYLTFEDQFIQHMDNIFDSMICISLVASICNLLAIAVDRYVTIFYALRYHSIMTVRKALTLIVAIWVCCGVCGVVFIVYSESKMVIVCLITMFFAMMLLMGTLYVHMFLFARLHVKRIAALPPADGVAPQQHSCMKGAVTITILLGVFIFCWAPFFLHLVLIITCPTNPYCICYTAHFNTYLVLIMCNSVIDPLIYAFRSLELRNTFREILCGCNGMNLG
In short: (§1)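 Dissociated CHO cells were spun 5 min and resuspended in Earle's balanced salt solution with 10 mM HEPES pH 7.5, 5 mM MgCl2, 1 mM glutamine and 1 mg/mL BSA. They were incubated 40 min at room temperature with compound (0.003–5000 nM) plus 0.6 mM IBMX, then lysed with 0.1 M HCl. cAMP was measured by Flashplate cAMP assay.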

[4] = biological target: T4, Melanocyte-stimulating hormone receptor (Homo sapiens, UniProt Q01726); assay: Displacement of [125I]NDPalphaMSH from human cloned melanocortin receptor 1b expressed in CHO cells; assay type: cell-based
Target sequence in this assay (Q01726 whole entry): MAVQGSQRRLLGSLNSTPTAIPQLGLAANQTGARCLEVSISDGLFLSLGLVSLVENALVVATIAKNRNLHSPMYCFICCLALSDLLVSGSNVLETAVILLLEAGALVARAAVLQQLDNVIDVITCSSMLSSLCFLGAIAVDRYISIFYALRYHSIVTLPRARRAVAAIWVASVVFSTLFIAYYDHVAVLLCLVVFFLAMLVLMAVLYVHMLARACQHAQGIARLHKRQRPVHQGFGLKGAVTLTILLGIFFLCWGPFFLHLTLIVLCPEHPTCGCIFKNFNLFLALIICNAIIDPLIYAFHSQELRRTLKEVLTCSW

[5] = biological target: T4, Melanocyte-stimulating hormone receptor; assay: Agonist activity at human melanocortin receptor 1b expressed in CHO cells assessed as cAMP accumulation; assay type: functional, cell-based; in short: as §1
Target sequence in this assay (Q01726 whole entry): as above

Melanocortin receptor 5 [6] = biological target: T2, Melanocortin receptor 5; assay: Displacement of [125I]NDPalphaMSH from human cloned MC5R expressed in CHO cells; assay type: cell-based
Melanocortin receptor 3 [7] = biological target: T3, Melanocortin receptor 3; assay: Displacement of [125I]NDPalphaMSH from human cloned MC3R expressed in CHO cells; assay type: cell-based
Melanocortin receptor 4 [8] = biological target: T1, Melanocortin receptor 4; assay: Agonist activity at human MC4R expressed in CHO cells assessed as cAMP accumulation at 10 uM relative to [125I]NDPalphaMSH; assay type: functional, cell-based
Melanocortin receptor 3 [9] = biological target: T3, Melanocortin receptor 3; assay: Agonist activity at human MC3R expressed in CHO cells assessed as cAMP accumulation at 10 uM relative to [125I]NDPalphaMSH; assay type: functional, cell-based
Melanocortin receptor 4 [10] = biological target: T1, Melanocortin receptor 4; assay: Agonist activity at human MC4R expressed in CHO cells assessed as cAMP accumulation at 1 uM relative to [125I]NDPalphaMSH; assay type: functional, cell-based
Melanocortin receptor 4 [11] = biological target: T1, Melanocortin receptor 4; assay: Inhibition of human cloned MC4R expressed in CHO cells at 2 uM relative to [125I]NDPalphaMSH; assay type: cell-based
[12] = biological target: T4, Melanocyte-stimulating hormone receptor; assay: Agonist activity at human melanocortin receptor 1b expressed in CHO cells assessed as cAMP accumulation at 1 uM relative to [125I]NDPalphaMSH; assay type: functional, cell-based
Target sequence in this assay (Q01726 whole entry, looked up): as the sequence (Q01726 whole entry) above

Homo sapiens [13] = organism: Homo sapiens; assay: Selectivity for human cloned MC5R over human cloned MC1bR
Homo sapiens [14] = organism: Homo sapiens; assay: Selectivity for human cloned MC5R over human cloned MC3R
Melanocortin receptor 4 [15] = biological target: T1, Melanocortin receptor 4; assay: Agonist activity at human MC4R expressed in CHO cells assessed as cAMP accumulation at 2 uM relative to [125I]NDPalphaMSH; assay type: functional, cell-based; settings: filed as partial agonist
[16] = biological target: Melanocortin receptor (M4 and M5) (Homo sapiens) (UniProt P32245+P33032); assay: Selectivity for human cloned MC5R over human cloned MC4R; assay type: protein assay
Sequence of Melanocortin receptor (M4 and M5) (Homo sapiens) (P32245 whole entry, looked up): as the sequence (P32245 whole entry) above
Sequence of Melanocortin receptor (M4 and M5) (Homo sapiens) (P33032 whole entry, looked up): as the sequence (P33032 whole entry) above

Melanocortin receptor 3 [17] = biological target: T3, Melanocortin receptor 3; assay: Agonist activity at human MC3R expressed in CHO cells assessed as cAMP accumulation at 2 uM relative to [125I]NDPalphaMSH; assay type: functional, cell-based
[18] = biological target: T4, Melanocyte-stimulating hormone receptor; assay: Agonist activity at human melanocortin receptor 1b expressed in CHO cells assessed as cAMP accumulation relative to [125I]NDPalphaMSH; assay type: functional, cell-based
Target sequence in this assay (Q01726 whole entry, looked up): as the sequence (Q01726 whole entry) above

Melanocortin receptor 3 [19] = biological target: T3, Melanocortin receptor 3; assay: Agonist activity at human MC3R expressed in CHO cells assessed as cAMP accumulation at 1 uM relative to [125I]NDPalphaMSH; assay type: functional, cell-based

Compound	IC50 (Melanocortin receptor 4 [1])	EC50 (Melanocortin receptor 5 [2])	EC50 (Melanocortin receptor 3 [3])	IC50 [4]	EC50 [5]	IC50 (Melanocortin receptor 5 [6])	IC50 (Melanocortin receptor 3 [7])	Ratio IC50 (Homo sapiens [13])	also measured
CCCC[C@H](NC(C)=O)C(=O)N[C@H]1CC(=O)NCCCC[C@@H](C(N)=O)NC(=O)[C@H](Cc2c[nH]c3ccccc23)NC(=O)[C@@H]2CCCCN2C(=O)[C@@H](Cc2ccc(-c3ccccc3)cc2)NC(=O)[C@H](Cc2c[nH]cn2)NC1=O	570 nM (antagonist)	0.37 nM (agonist)	370 nM (agonist)	5.9 nM (antagonist)	3.3 nM (agonist)	0.72 nM (antagonist)	1400 nM (antagonist)	–	–
CCCC[C@H](NC(C)=O)C(=O)N[C@H]1CC(=O)NCCCC[C@@H](C(N)=O)NC(=O)[C@H](Cc2c[nH]c3ccccc23)NC(=O)[C@@H]2CCCN2C(=O)[C@@H](Cc2ccc(Cl)cc2)NC(=O)[C@H](Cc2c[nH]cn2)NC1=O	4500 nM (antagonist)	82 nM (agonist)	> 5000 nM	560 nM (antagonist)	63 nM (agonist)	1300 nM (antagonist)	> 20000 nM	–	–
CCCC[C@H](NC(C)=O)C(=O)N[C@H]1CC(=O)NCCCC[C@@H](C(N)=O)NC(=O)[C@H](Cc2cc3ccccc3[nH]2)NC(=O)[C@@H]2CCCN2C(=O)[C@@H](Cc2ccccc2)NC(=O)[C@H](Cc2cnc[nH]2)NC1=O	–	–	–	–	–	–	–	–	Activity (Melanocortin receptor 4 [8]): 6%; Activity (Melanocortin receptor 3 [9]): 2%
CCCC[C@H](NC(C)=O)C(=O)N[C@H]1CC(=O)NCCCC[C@@H](C(N)=O)NC(=O)[C@H](Cc2c[nH]c3ccccc23)NC(=O)[C@@H]2CCCCN2C(=O)[C@H](CC2CCC(C3CCCCC3)CC2)NC(=O)[C@H]2CC3CCCCC3N2C1=O (some centres not stated) (Ac-[Nle]D[X3][X4][Pip]WK-NH2; lactam 2-7)	–	–	–	–	–	–	–	1.8	Activity (Melanocortin receptor 4 [10]; filed as partial agonist): 39%; EC50 (Melanocortin receptor 5 [2]; cho): > 500 nM; EC50 (Melanocortin receptor 3 [3]; cho): > 500 nM; IC50 ([4]; cho): 1300 nM (antagonist); inhibition (Melanocortin receptor 4 [11]): 25%; Activity [12]: 13%; IC50 (Melanocortin receptor 5 [6]; cho): 700 nM (antagonist); IC50 (Melanocortin receptor 3 [7]; cho): > 1000 nM
CCCC[C@H](NC(C)=O)C(=O)N[C@H]1CC(=O)NCCCC[C@@H](C(N)=O)NC(=O)[C@H](Cc2c[nH]c3ccccc23)NC(=O)[C@@H]2CCCCN2C(=O)[C@H](Cc2ccc(-c3ccccc3)cc2)NC(=O)[C@@H]2CC3CCCCC3N2C1=O (some centres not stated)	–	–	–	–	–	–	–	> 5000	Ratio IC50 (Homo sapiens [14]): > 5000; Activity (Melanocortin receptor 4 [15]): 40%; Ratio IC50 [16]: > 5000; Activity (Melanocortin receptor 3 [17]): 5%
CCCC[C@H](NC(C)=O)C(=O)N[C@H]1CC(=O)NCCCC[C@@H](C(N)=O)NC(=O)[C@H](Cc2c[nH]c3ccccc23)NC(=O)[C@@H]2CCCCN2C(=O)[C@H](Cc2ccc(-c3ccccc3)cc2)NC(=O)[C@H](C(C)C)NC1=O	–	–	–	–	–	–	–	670	Activity (Melanocortin receptor 4 [10]; filed as agonist): 77%; Activity [18]: 33%; Activity (Melanocortin receptor 3 [19]): 3%

Continued, in another order:

IC50 (Melanocortin receptor 4 [1])	EC50 (Melanocortin receptor 5 [2])	EC50 (Melanocortin receptor 3 [3])	IC50 [4]	EC50 [5]	IC50 (Melanocortin receptor 5 [6])	IC50 (Melanocortin receptor 3 [7])	Ratio IC50 (Homo sapiens [13])	Compound	also measured
1200 nM (antagonist)	2.5 nM (agonist)	1400 nM (agonist)	45 nM (antagonist)	5.3 nM (agonist)	4.1 nM (antagonist)	1500 nM	–	CCCC[C@H](NC(C)=O)C(=O)N[C@H]1CC(=O)NCCCC[C@@H](C(N)=O)NC(=O)[C@H](Cc2c[nH]c3ccccc23)NC(=O)[C@@H]2CCCN2C(=O)[C@@H](Cc2ccc(-c3ccccc3)cc2)NC(=O)[C@H](Cc2c[nH]cn2)NC1=O	–
–	270 nM (agonist)	> 2500 nM	430 nM (antagonist)	60 nM (agonist)	340 nM (antagonist)	> 10000 nM	–	CCCC[C@H](NC(C)=O)C(=O)N[C@H]1CC(=O)NCCCC[C@@H](C(N)=O)NC(=O)[C@H](Cc2c[nH]c3ccccc23)NC(=O)[C@@H]2CCCN2C(=O)[C@@H](Cc2ccc(OCC)cc2)NC(=O)[C@H](Cc2cnc[nH]2)NC1=O	–
